From PubChem BioAssay
Values without a mark were called inactive. Inconclusive results are not listed. Active and inactive are the calls of the source.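 How the source made its calls, unless noted: active means viability increase at or above a cutoff of the median across tested compounds plus 3 SD (cut at about 8.5% in these data, passing the limit was not always enough); inconclusive means some gains above the cutoff, reason not given; inactive means the rest.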

Experiments:
[1] = S. cerevisiae growth inhibition in permissive medium (OD615), pilot counter-assay for S. cerevisiae lifespan shortening project, permissive growth control (AID 705;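 active means growth inhibition above 25% in both replicates, a cutoff set 3 SD above the mean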); conditions: OD615, 24 h, at 10 µM, stronger effect = higher value
Summary of the method: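 Material: engineered DeaD yeast; compound dosing: one dose 10 µM, DMSO 0.25% final; measure: yeast growth inhibition indicated by reduced 24 h OD615; detection: OD615 turbidity read; incubation: cells pre-grown 4 h, then 24 h compound exposure, 30 °C humidified; medium: permissive synthetic complete medium with raffinose and galactose carbon sources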

[2] = S. cerevisiae growth inhibition in restrictive medium, OD615, pilot screen, restrictive growth control, yeast lifespan reduction project (AID 706;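 active means growth inhibition above a set limit, 3 SD over mean compound inhibition, in both replicates, cut at about 43% in these data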;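 further: modified DeaD lifespan yeast strain shifted to restrictive glucose medium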); conditions: OD615, 48 h, at 10 µM, stronger effect = higher value
Summary of the method: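 material = engineered S. cerevisiae DeaD strain | medium = glucose-based CSMM-D restrictive medium | times = 4 h pre-incubation, 48 h exposure at 30 °C | technique = OD615 absorbance reading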

[3] = doxorubicin toxicity protection in MRP-1 cells – H69AR cells, CellTiter-Glo, duplicate, MRP-1 activator project, pilot screen (AID 807); conditions: H69AR viability with doxorubicin, CellTiter-Glo luminescence; at 10 µM; stronger effect = higher value;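 further: compound pretreatment 18-22 h then 72 h combined with doxorubicin; 0% = doxorubicin alone and 100% = vehicle without doxorubicin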
[4] = viability of HCT116 without oncogenic beta-catenin – human colon tumor cells, pilot screen (AID 823;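 active means cell viability at or below a set limit in both duplicate runs, the limit being the all-compound median minus 4 SD, cut at about 23% in these data, passing the limit was not always enough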;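 further: 0% = wells killed by 20 µM Hyamine and 100% = untreated DMSO cell wells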); conditions: HCT116 beta-catenin knockout viability, CellTiter-Glo, 60 h; at 10 µM; stronger effect = lower value
[5] = viability of PTEN-null HCT116 cells – cell-based, HCT116 clonal line, CellTiter-Glo, pilot screen (AID 824;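 active means viability at or below 27.92% in each of two runs, the all-compound median minus 4 SD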;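 further: 0% = 20 µM Hyamine control and 100% = vehicle cell control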); conditions: HCT116 PTEN-deleted viability, 60 h, at 10 µM, stronger effect = lower value
[6] = RAM pathway blockade in budding yeast – dse1pr::URA3 reporter, 5-FOA selection, pilot screen (AID 869;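 active means inhibition over a set limit, the all-compound mean plus 3 SD, in both replicate runs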;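 further: 0% = DMSO wells with no growth and 100% = 10 µM 1-NA-PP1 with full growth; RAM network block rescues cells from 5-FOA so hits raise OD615 growth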); conditions: S. cerevisiae dse1pr::URA3 5-FOA growth, OD615, 2 d; at 10 µM; stronger effect = higher value; strain carries analog-sensitive mutant Cbk1 kinase
[7] = RAM signaling pathway blockade in yeast – S. cerevisiae, Pdr1DBD-CYC8 efflux-inhibited sensitized strain, primary screen (AID 1298;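 active means RAM network inhibition above 8.4% in each of two replicates, 3 SD over the compound average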;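 further: 0% = DMSO untreated cells without growth and 100% = 10 µM 1-NA-PP1 full growth; higher means more yeast growth rescued from 5-FOA killing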); conditions: S. cerevisiae cbk1-as DSE1-URA3 strain, 5-FOA growth OD615, 2 d; at 50 µM; stronger effect = higher value

SMILES | growth inhibition [1] [%] | growth inhibition [2] [%] | viability increase [3] [%] | viability [4] | viability [5] | inhibition [6] [%] | RAM network inhibition [7] [%]
O=C(/C=N/O)Nc1ccccc1C(=O)O | -14.8 | -16.7 | -2.95 | 97.1% | 98.5% | 2.12 | 4.14
Oc1cc(Cc2ccccc2)cnc1CN1CCCCC1 | -10.9 | 2.06 | -1 | 95.6% | 98% | 0.305 | 3.35
Cc1ccc(S(=O)(=O)NCc2nc3ccccc3[nH]2)cc1 | -4.75 | 4.05 | 1.61 | 98.7% | 97.8% | 2.42 | 1.58
O=C(NCc1ccco1)c1cc(S(=O)(=O)N2CCOCC2)ccc1Cl | -8.68 | -8.34 | -3.24 | 86.2% | 95.2% | 3.05 | 1.96
O=C(CN1C(=O)CCC1=O)Nc1nc2c(F)cc(F)cc2s1 | -23 | -18.8 | -0.91 | 99.4% | 92.5% | 1.6 | 1.49
CCN(CCC(=O)Nc1cc(OC)cc(OC)c1)Cc1ccccc1 | 1.21 | -14.7 | -2.96 | 84.4% | 85.8% | 2.68 | 3.12
O=C(O)c1ccc(NS(=O)(=O)c2cc(Cl)ccc2Cl)cc1 | -13.7 | -25.1 | -2.13 | 97.8% | 95.3% | 1.72 | 4.43
C1CCC2(CC1)C1=C(CCCC1)Nc1nnnn12 | -4.35 | 1.16 | -1.07 | 93.5% | 87.8% | 2.16 | 5.77
CCSCCOC(=O)C1=C(C)NC(=O)NC1c1cccc(OC)c1OC (stereo unspecified) | -15 | -9.84 | -1.39 | 96.8% | 96.9% | 0.96 | 0.63
O=C(O)c1cnn2c1NC(c1cccs1)CC2C(F)(F)F (stereo unspecified) | -22.6 | -21.6 | 0.98 | 96.8% | 104% | 1.5 | 4.4
COc1cc2c(cc1OC)CN(Cc1cccs1)CC2 | -20.3 | -28.9 | -1.14 | 86.4% | 90% | 2.71 | 2.76
CCN1CCN(C(c2cccs2)C(C)NC(=O)c2cccc(OC)c2)CC1 (stereo unspecified) | -2.49 | -14.8 | -2.25 | 103% | 89.7% | -0.09 | -0.01
COc1cc(C2C(C#N)=C(C)NC3=C2C(=O)CC(C)(C)C3)ccc1OCCO (stereo unspecified) | -9.96 | -14.6 | -0.94 | 97.8% | 104% | 1.43 | 3.55
CN(C)CCNc1ncnc2c1cnn2-c1ccc(Cl)cc1 | -13.2 | -3.57 | -7.01 | 4.33% (active) | 4.63% (active) | 1.62 | 3.07
C=CCn1c(SCCOC)nc2c1c(=O)[nH]c(=O)n2C | 2.12 | 0.43 | -2.47 | 99% | 95% | 0.665 | -0.26
Cc1ccc(N(C)C(=O)N2CCN(S(=O)(=O)c3ccc(C)cc3)CC2)cc1 | -1.22 | -7.74 | -1.03 | 93.7% | 96.6% | 0.215 | 6.2
N#CCC(=O)Nc1ccccc1C(=O)O | -4.9 | 0.025 | -2.8 | 94.8% | 97% | 0.695 | -0.92

SMILES | growth inhibition [1] [%] | growth inhibition [2] [%] | viability increase [3] [%] | viability [4] | viability [5] | inhibition [6] [%] | RAM network inhibition [7] [%]
CCOc1cccc(N2C(=O)CC(NCc3ccc(S(N)(=O)=O)cc3)C2=O)c1 (stereo unspecified) | -14.7 | -1.03 | -1.3 | 101% | 94.7% | 0.44 | 2.35
O=C(Cn1nc(Cc2cccnc2)c2ccccc2c1=O)NCCCN1CCCC1=O | 3.02 | -5.47 | -0.8 | 103% | 97.3% | 0.75 | 0.25
COc1ccc(-c2cc(C(F)(F)F)n3nc(C)cc3n2)cc1 | -16.1 | -2.2 | 0.18 | 96.2% | 87% | 2 | -0.06
COc1ccc(N(CC(=O)Nc2cccc(SC)c2)S(C)(=O)=O)cc1Cl | -4.88 | -9.05 | -6.18 | 77.7% | 80.6% | 0.975 | 3.03
O=C1CC(c2cccnc2)c2cc3c(cc2N1)OCCO3 (stereo unspecified) | 2.41 | -0.935 | -2.86 | 91.5% | 91.9% | 2.35 | 2.43
O=C(NCCc1ccccc1)C1CCN(C(=O)c2sccc2-n2cccc2)CC1 | -0.295 | -8.75 | -1.15 | 101% | 93.8% | 3.48 | 4
COc1ccc(S(=O)(=O)N2CCN(C)CC2)cc1C | -15.1 | -4 | 1.37 | 88.4% | 92.1% | 3.29 | 3.02
CCCn1nc2ccccc2c1P(=N)(N1CCOCC1)N1CCOCC1 | -7.87 | -23.5 | -2 | 96% | 96.8% | 2.04 | 1.45
O=P(/C(=N/O)Sc1ccccc1)(N1CCOCC1)N1CCOCC1 | -7.6 | 1.87 | -4.88 | 90% | 97% | 0.62 | 4.34
COc1cc2c(cc1OC)C(COc1ccc3c(C)cc(=O)oc3c1)N(C(=O)c1ccco1)CC2 (stereo unspecified) | -1.62 | -3.73 | -4.63 | 91.8% | 87.8% | 1.6 | 4.74
O=C(O)c1cccc(-n2cnnn2)c1 | 1.37 | 1.52 | 0.82 | 104% | 101% | 1.06 | 4.03
Cc1ccc(S(=O)(=O)N2CCCC2C(=O)Nc2nccs2)cc1 (stereo unspecified) | -15.2 | -6.25 | -1.37 | 97% | 98.6% | -0.275 | 4.76
Cc1ccc(OC(=O)CCC(=O)Nc2ccc(S(=O)(=O)Nc3cc(C)on3)cc2)cc1 | -2.27 | 0.38 | -1.11 | 109% | 106% | 0.875 | 3.97
Cc1ccc(C(=O)Nc2ccccc2NC(=O)c2ccc(C)o2)o1 | -1.73 | 8.06 | -3.39 | 93.2% | 91.6% | 1.41 | 3.58
Cc1nc(Sc2nnnn2-c2ccccc2)c(C#N)c(C)c1C | -13.8 | -9.12 | -2.52 | 108% | 97% | 2.97 | 9.98
CCOC(=O)C1CCN(C(c2cccc(OC)c2)c2sc3nc(C)nn3c2O)CC1 (stereo unspecified) | -2.67 | -6.39 | -1.96 | 94.2% | 95.9% | 0.11 | -0.51
